Measurements as given in ChEMBL document CHEMBL3271979, “Inhibition of solid tumors by nitrosoureas. 1. Lewis lung carcinoma” (1977).
Calls of active or inactive are those of the source. No cut-off for these calls is given here.

Experiments:
[1] = Antitumor activity against mouse early Lewis lung carcinoma allografted in BDF1 mouse assessed as time delay in tumor growth at 34 mg/kg, ip administered as single dose on 1 or 2 days post-tumor implantation; type: functional; conditions: route intraperitoneal
Outline: (§1)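 BDF1 mice (C57Blk/6 × DBA/2) implanted sc by trocar with ~40 mg Lewis lung tumor fragments from bacteriologically sterile donors. A single ip dose was given on day 1 or 2, as a solution or suspension in water or saline with suspending agent, at ≤0.5 ml. Tumors were measured by caliper at least twice weekly, with weight = ab²/2. Delay was taken as the days for the tumor to reach 1 g.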

[2] = Antitumor activity against mouse early Lewis lung carcinoma allografted in BDF1 mouse assessed as increase in host life span at 34 mg/kg, ip administered as single dose on 1 or 2 days post-tumor implantation; type: functional; conditions: route intraperitoneal
Outline: (§2)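 BDF1 mice (C57Blk/6 × DBA/2) implanted sc by trocar with ~40 mg Lewis lung tumor fragments from bacteriologically sterile donor tumors. Single ip dose on day 1 or 2, as a solution or suspension in water (CMC or gum acacia) or saline (HPC or Tween 80). Read-out is […]. Same-dose toxicity controls were run in nontumor-bearing mice.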

[3] = Antitumor activity against mouse early Lewis lung carcinoma allografted in BDF1 mouse assessed as time delay in tumor growth at 26 mg/kg, ip administered as single dose on 1 or 2 days post-tumor implantation; type: functional; conditions: route intraperitoneal; outline: as §1
[4] = Ratio of ED50 for antitumor activity against mouse L1210 cells allografted in ip dosed mouse to LD10 for mouse
[5] = Antitumor activity against mouse advanced Lewis lung carcinoma allografted in BDF1 mouse assessed as increase in host life span at 26 mg/kg, ip administered as single dose on 7th day post-tumor implantation; type: functional; conditions: route intraperitoneal
Outline: (§3)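 BDF1 mice (C57Blk/6 × DBA/2) implanted sc by trocar with about 40 mg Lewis lung tumor fragments from bacteriologically sterile donors. Advanced-disease groups held tumors of about 400 mg by day 6-7, sized by caliper (w = ab²/2). Single ip injection on day 7, in water or saline vehicle, at or below the LD10 in normal mice. Tumors measured at least twice weekly.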

[6] = Antitumor activity against mouse early Lewis lung carcinoma allografted in BDF1 mouse assessed as increase in host life span at 26 mg/kg, ip administered as single dose on 1 or 2 days post-tumor implantation; type: functional; conditions: route intraperitoneal; outline: as §2
[7] = Antitumor activity against mouse advanced Lewis lung carcinoma allografted in ip dosed BDF1 mouse assessed as increase in host lifespan administered as single dose on day 6 or 7 post-tumor implantation; type: functional
Outline: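 Advanced Lewis lung model: about 40 mg fragments implanted sc by trocar into BDF1 mice, and mice with tumors of about 400 mg (day 6-7) selected. Tumor weight from calipers, w = ab²/2. Agent given as one ip dose in distilled water or physiological saline. Nontumor-bearing mice received matching doses as toxicity controls.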

[8] = Antitumor activity against mouse early Lewis lung carcinoma allografted in ip dosed BDF1 mouse assessed as disease cure administered as single dose on 1 or 2 days post-tumor implantation measured for 80 days post-drug treatment; type: functional
Outline: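 BDF1 mice implanted sc by trocar with ~40 mg Lewis lung fragments from sterile donor tumors. A single ip dose was given on day 1 or 2 after implant, in water or saline vehicle. Cures were scored in animals observed for at least 80 days after treatment. Drug-toxicity controls were matched non-tumor-bearing mice monitored for body weight and deaths.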

Mus musculus [9] = assay: Antitumor activity against mouse advanced Lewis lung carcinoma allografted in ip dosed BDF1 mouse assessed as complete regression of established tumor administered as single dose on day 6 or 7 post-tumor implantation; type: functional, organism-based
Outline: (§4)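 BDF1 mice (C57Blk/6 × DBA/2) implanted sc by trocar with Lewis lung tumor fragments of about 40 mg, taken only from bacteriologically sterile donor tumors. Mice bearing tumors of about 400 mg (day 6-7) were selected. Each received a single ip dose on day 7, at or below the LD10 in normal mice. Groups were of 10 mice. Tumor weight was taken from calipers as w = ab²/2, measured at least twice weekly. Matched non-tumor mice served as toxicity controls.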

Mus musculus [10] = assay: Antitumor activity against mouse advanced Lewis lung carcinoma allografted in ip dosed BDF1 mouse assessed as disease cure administered as single dose on day 6 or 7 post-tumor implantation; type: functional, organism-based; outline: as §4
[11] = Antitumor activity against mouse early Lewis lung carcinoma allografted in BDF1 mouse assessed as time delay in tumor growth at 148 mg/kg, ip administered as single dose on 1 or 2 days post-tumor implantation; type: functional; conditions: route intraperitoneal; outline: as §1
[12] = Antitumor activity against mouse early Lewis lung carcinoma allografted in BDF1 mouse assessed as increase in host life span at 99 mg/kg, ip administered as single dose on 1 or 2 days post-tumor implantation; type: functional; conditions: route intraperitoneal; outline: as §2
Mus musculus [13] = assay: Antitumor activity against mouse advanced Lewis lung carcinoma allografted in BDF1 mouse assessed as disease cure at 44 mg/kg, ip administered as single dose on 7th day post-tumor implantation measured for 80 days post-drug treatment; type: functional, organism-based; design: dose 44 mg/kg; outline: as §4
[14] = Antitumor activity against mouse early Lewis lung carcinoma allografted in BDF1 mouse assessed as time delay in tumor growth at 99 mg/kg, ip administered as single dose on 1 or 2 days post-tumor implantation; type: functional; conditions: route intraperitoneal; outline: as §1
[15] = Antitumor activity against mouse early Lewis lung carcinoma allografted in BDF1 mouse assessed as increase in host life span at 148 mg/kg, ip administered as single dose on 1 or 2 days post-tumor implantation; type: functional; conditions: route intraperitoneal; outline: as §2
[16] = Antitumor activity against mouse advanced Lewis lung carcinoma allografted in BDF1 mouse assessed as increase in host life span at 44 mg/kg, ip administered as single dose on 7th day post-tumor implantation; type: functional; conditions: route intraperitoneal; outline: as §3
[17] = Antitumor activity against mouse early Lewis lung carcinoma allografted in BDF1 mouse assessed as time delay in tumor growth at 32 mg/kg, ip administered as single dose on 1 or 2 days post-tumor implantation; type: functional; conditions: route intraperitoneal; outline: as §1
[18] = Antitumor activity against mouse advanced Lewis lung carcinoma allografted in BDF1 mouse assessed as increase in host life span at 33 mg/kg, ip administered as single dose on 7th day post-tumor implantation; type: functional; conditions: route intraperitoneal; outline: as §3
[19] = Antitumor activity against mouse early Lewis lung carcinoma allografted in BDF1 mouse assessed as time delay in tumor growth at 21 mg/kg, ip administered as single dose on 1 or 2 days post-tumor implantation; type: functional; conditions: route intraperitoneal; outline: as §1
[20] = Antitumor activity against mouse early Lewis lung carcinoma allografted in BDF1 mouse assessed as increase in host life span at 21 mg/kg, ip administered as single dose on 1 or 2 days post-tumor implantation; type: functional; conditions: route intraperitoneal; outline: as §2
Mus musculus [21] = assay: Antitumor activity against mouse advanced Lewis lung carcinoma allografted in BDF1 mouse assessed as disease cure at 33 mg/kg, ip administered as single dose on 7th day post-tumor implantation measured for 80 days post-drug treatment; type: functional, organism-based; design: dose 33 mg/kg; outline: as §4
[22] = Antitumor activity against mouse early Lewis lung carcinoma allografted in BDF1 mouse assessed as increase in host life span at 32 mg/kg, ip administered as single dose on 1 or 2 days post-tumor implantation; type: functional; conditions: route intraperitoneal; outline: as §2
[23] = Antitumor activity against mouse early Lewis lung carcinoma allografted in BDF1 mouse assessed as increase in host life span at 30 mg/kg, ip administered as single dose on 1 or 2 days post-tumor implantation; type: functional; conditions: route intraperitoneal; outline: as §2
[24] = Antitumor activity against mouse early Lewis lung carcinoma allografted in BDF1 mouse assessed as time delay in tumor growth at 20 mg/kg, ip administered as single dose on 1 or 2 days post-tumor implantation; type: functional; conditions: route intraperitoneal; outline: as §1
[25] = Antitumor activity against mouse early Lewis lung carcinoma allografted in BDF1 mouse assessed as time delay in tumor growth at 30 mg/kg, ip administered as single dose on 1 or 2 days post-tumor implantation; type: functional; conditions: route intraperitoneal; outline: as §1
[26] = Antitumor activity against mouse early Lewis lung carcinoma allografted in BDF1 mouse assessed as increase in host life span at 20 mg/kg, ip administered as single dose on 1 or 2 days post-tumor implantation; type: functional; conditions: route intraperitoneal; outline: as §2

SMILES: O=NN(CCCl)C(=O)N[C@H]1CC[C@H](CC(=O)O)CC1
- Time [1]: 11 days
- ILS at 34 mg/kg [2]: 23%
- Time [3]: 10 days
- Ratio [4]: 0.3
- ILS at 26 mg/kg [5]: 24%
- ILS at 26 mg/kg [6]: 34%
- ILS [7]: >25%
- Activity [8]: >50%
- inhibition (Mus musculus [9]): inactive
- Activity (Mus musculus [10]): inactive

SMILES: C[C@H]1CC[C@H](NC(=O)N(CCF)N=O)CC1
- Ratio [4]: 0.6
- Time [11]: 1.4 days
- ILS at 99 mg/kg [12]: 34%
- Activity (Mus musculus [13]): inactive
- Time [14]: 2.6 days
- Activity [8]: 10%
- ILS at 148 mg/kg [15]: 0%
- inhibition (Mus musculus [9]): Active
- Activity (Mus musculus [10]): inactive
- ILS at 44 mg/kg [16]: 94%

SMILES: O=NN(CCF)C(=O)NC1CCS(=O)(=O)CC1
- Ratio [4]: 0.3
- Time [17]: 15 days
- ILS at 33 mg/kg [18]: 0%
- ILS [7]: >25%
- Time [19]: 8.3 days
- Activity [8]: 10%
- inhibition (Mus musculus [9]): inactive
- Activity (Mus musculus [10]): inactive
- ILS at 21 mg/kg [20]: 18%
- Activity (Mus musculus [21]): inactive
- ILS at 32 mg/kg [22]: 0%

SMILES: C[C@H]1SC[C@@H](NC(=O)N(CCCl)N=O)CS1
- ILS at 30 mg/kg [23]: 42%
- Ratio [4]: 0.4
- Time [24]: 8.1 days
- Time [25]: 18 days
- ILS [7]: <25%
- Activity [8]: 10%
- ILS at 20 mg/kg [26]: 0%
- inhibition (Mus musculus [9]): inactive
